Results on 16 compounds are retold here after ChEMBL document CHEMBL3875155, “New (arylalkyl)azole derivatives showing anticonvulsant effects could have VGSC and/or GABAAR affinity according to molecular modeling studies” (Eur J Med Chem, 2016).

Data set [1] concerns Mus musculus. In words: Neurotoxicity in Swiss albino mouse at 100 mg/kg, ip after 4 hrs by rotarod test. The class given is toxicity, organism-based. As to conditions: in vivo. Put shortly:
(§1)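 Rotarod turning at 6 rpm, run after i.p. dosing of PEG 400 suspension (30, 100 or 300 mg/kg; 0.5 or 4 h). Falling off three times within 1 min marks a mouse as neurotoxic. Placebo (PEG) mice serve as control. Scored as number failing/number tested.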

For data set [2], the system named is Mus musculus. Kind of data set: Neurotoxicity in Swiss albino mouse at 300 mg/kg, ip after 4 hrs by rotarod test. It counts as toxicity, organism-based. As to conditions: in vivo. Put shortly:
as §1
For orientation: Falling from the rotarod earlier than controls is read as motor impairment.

Data set [3] concerns Mus musculus. In words: Neurotoxicity in Swiss albino mouse at 30 mg/kg, ip after 4 hrs by rotarod test. The class given is toxicity, organism-based. As to conditions: in vivo. The method in brief:
as §1

Data set [4] deals with Mus musculus. Kind of data set: Neurotoxicity in Swiss albino mouse at 300 mg/kg, ip after 0.5 hrs by rotarod test. As to conditions: in vivo. It counts as toxicity, organism-based. The method in brief: as §1
Data set [5] relates to Mus musculus. In words: Neurotoxicity in Swiss albino mouse at 30 mg/kg, ip after 0.5 hrs by rotarod test. It counts as toxicity, organism-based. As to conditions: in vivo. The method in brief: as §1
The subject of data set [6] is Mus musculus. Kind of data set: Neurotoxicity in Swiss albino mouse at 100 mg/kg, ip after 0.5 hrs by rotarod test. The class given is toxicity, organism-based. As to conditions: in vivo. The method in brief: as §1
For data set [7], the system named is Mus musculus. Kind of data set: Anticonvulsant activity in Swiss albino mouse assessed as protection against maximal electroshock-induced seizures at 30 mg/kg, ip after 0.5 hrs. The class given is functional, organism-based. The method in brief: (§2)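 Compound suspended in PEG 400 and given i.p. at 30, 100 or 300 mg/kg, 0.5 or 4 h before testing. Saline (0.9%) applied to the corneas, then 60 Hz alternating current for 0.2 s through corneal electrodes. A mouse counts as protected if hind limb tonic extension stays under 90°. PEG-only placebo mice serve as negative control. Scored as number protected/number tested.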
(In the maximal electroshock model the usual endpoint is tonic extension of the hind limbs.)

The test system of data set [8] is Mus musculus. Kind of data set: Anticonvulsant activity in Swiss albino mouse assessed as protection against maximal electroshock-induced seizures at 300 mg/kg, ip after 0.5 hrs. The class given is functional, organism-based. Put shortly:
as §2

Data set [9] concerns Mus musculus. In words: Anticonvulsant activity in Swiss albino mouse assessed as protection against maximal electroshock-induced seizures at 100 mg/kg, ip after 4 hrs. The class given is functional, organism-based. Put shortly:
as §2

Data set [10] concerns Mus musculus. Kind of data set: Anticonvulsant activity in Swiss albino mouse assessed as protection against subcutaneously injected metrazol induced seizures at 100 mg/kg, ip after 4 hrs. It counts as functional, organism-based. Put shortly: (§3)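 Test compounds were given i.p. as PEG 400 suspensions at 30, 100 or 300 mg/kg, 0.5 or 4 h ahead. Metrazol 85 mg/kg is injected s.c. in the neck midline, and mice are watched for 30 min. A mouse counts as protected if it has no clonic spasm episode (about 3–5 s) of the limbs, jaws or vibrissae. PEG placebo serves as negative control. Scored as number protected/number tested.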

Data set [11] has as its system Mus musculus. In words: Anticonvulsant activity in Swiss albino mouse assessed as protection against subcutaneously injected metrazol induced seizures at 300 mg/kg, ip after 0.5 hrs. It counts as functional, organism-based. The method in brief:
as §3

For data set [12], the system named is Mus musculus. Kind of data set: Anticonvulsant activity in Swiss albino mouse assessed as protection against subcutaneously injected metrazol induced seizures at 300 mg/kg, ip after 4 hrs. The class given is functional, organism-based. The method in brief:
as §3

In data set [13] the test system is Mus musculus. Kind of data set: Anticonvulsant activity in Swiss albino mouse assessed as protection against maximal electroshock-induced seizures at 100 mg/kg, ip after 0.5 hrs. The class given is functional, organism-based. The method in brief:
as §2

The test system of data set [14] is Mus musculus. Kind of data set: Anticonvulsant activity in Swiss albino mouse assessed as protection against maximal electroshock-induced seizures at 300 mg/kg, ip after 4 hrs. It counts as functional, organism-based. The method in brief: as §2
The test system of data set [15] is Mus musculus. Kind of data set: Anticonvulsant activity in Swiss albino mouse assessed as protection against subcutaneously injected metrazol induced seizures at 30 mg/kg, ip after 4 hrs. The class given is functional, organism-based. The method in brief:
as §3

In data set [16] the test system is Mus musculus. In words: Anticonvulsant activity in Swiss albino mouse assessed as protection against maximal electroshock-induced seizures at 30 mg/kg, ip after 4 hrs. It counts as functional, organism-based. The method in brief:
as §2

The structures appear in SMILES notation. Active and inactive are the calls of the source. No cut-off for these calls is given here.

With `O=C(/C=C/c1ccccc1)O/N=C(\Cn1cncn1)c1ccc2ccccc2c1`, the Activity result in data set [1], in data set [2], in [3], in data set [4], in data set [5] and in [6] was “Non-Toxic” each time.

With `NC(=O)N1c2ccccc2C=Cc2ccccc21` [CARBAMAZEPINE], the Activity result in [1] was “Non-Toxic”; in [2], “Non-Toxic”; in [3] it was “Non-Toxic”; in data set [4] it was “Toxic”; in data set [5], “Non-Toxic”; in data set [6], “Non-Toxic”. For the same compound, the result in data set [7], in [8], in data set [9], in [10], in [11] and in [12] was Active. Besides, the result in data set [13] and in data set [14] was Active.

As for `CCCCC(=O)O/N=C(\Cn1cncn1)c1ccc2ccccc2c1.Cl`, the Activity result in [1], in data set [2], in data set [3], in data set [4], in data set [5] and in data set [6] was “Non-Toxic” in each case. Further, the outcome in data set [8] was Active.

On to `CCC(=O)O/N=C(\Cn1cncn1)c1ccc2ccccc2c1.Cl`, for which the Activity entry in data set [1], in data set [2], in data set [3], in data set [4], in data set [5] and in data set [6] was “Non-Toxic” throughout.

Take `CCCC(C)C(=O)O/N=C(\Cn1cncn1)c1ccc2ccccc2c1.Cl` (configuration not stated): the Activity result in [1], in data set [2], in [3], in data set [4], in [5] and in data set [6] was “Non-Toxic” throughout. In addition, in data set [8], the outcome was Active.

Regarding `CC(C)(C)C(=O)O/N=C(\Cn1cncn1)c1ccc2ccccc2c1`, the Activity entry in data set [1], in data set [2], in data set [3], in [4], in [5] and in [6] was “Non-Toxic” in each case.

On to `CC(C)CC(=O)O/N=C(\Cn1cncn1)c1ccc2ccccc2c1.Cl`, for which the Activity entry in data set [1], in data set [2], in [3], in [4], in data set [5] and in [6] was “Non-Toxic” each time. In addition, the outcome in [8], in data set [9], in data set [15], in data set [10], in data set [11] and in [12] was Active.

For the compound `CCC(C)C(=O)O/N=C(\Cn1cncn1)c1ccc2ccccc2c1` (configuration not stated), the Activity result in data set [1], in data set [2], in [3], in [4], in [5] and in data set [6] was “Non-Toxic” throughout. Also, the result in [8], in [12] and in [13] was Active.

As to `CC(C)CCC(=O)O/N=C(\Cn1cncn1)c1ccc2ccccc2c1.Cl`, the Activity result in [1], in data set [2], in [3], in data set [4], in [5] and in data set [6] was “Non-Toxic” in each case. Also, the outcome in data set [8], in [12] and in data set [13] was Active.

In the case of `O=C1NC(=O)C(c2ccccc2)(c2ccccc2)N1` [PHENYTOIN], the Activity entry in data set [1] is recorded as “Toxic”; in [2], “Toxic”; in data set [3], “Non-Toxic”; in [4] it was “Toxic”; in data set [5], “Non-Toxic”; in [6] it was “Non-Toxic”. The result in data set [7], in [16], in [8], in data set [9], in data set [13] and in [14] was Active.

For `CC(C)C(=O)O/N=C(\Cn1cncn1)c1ccc2ccccc2c1.Cl`, the Activity entry in data set [1], in data set [2], in [3], in data set [4], in data set [5] and in data set [6] was “Non-Toxic” throughout. The result in data set [14] was Active.

On to `CCCC(=O)O/N=C(\Cn1cncn1)c1ccc2ccccc2c1`, for which the Activity entry in [1], in [2], in data set [3], in data set [4], in [5] and in [6] was “Non-Toxic” throughout. In data set [14], the outcome was Active.

In the case of `CCCC(CCC)C(=O)O/N=C(\Cn1cncn1)c1ccc2ccccc2c1.Cl`, the Activity result in data set [1], in data set [2], in [3], in [4], in data set [5] and in data set [6] was “Non-Toxic” throughout. In addition, the outcome in data set [12] and in [14] was Active.

Turning to `O=C(O/N=C(\Cn1cncn1)c1ccc2ccccc2c1)C1CCCCC1`, the Activity result in [1], in [2], in [3], in [4], in data set [5] and in data set [6] was “Non-Toxic” each time. For the same compound, the outcome in [8] was Active.

Take `CCC(C)CC(=O)O/N=C(\Cn1cncn1)c1ccc2ccccc2c1.Cl` (configuration not stated): the Activity result in [1], in data set [2], in [3], in data set [4], in [5] and in [6] was “Non-Toxic” in each case. In addition, the result in [12], in data set [13] and in [14] was Active.

As for `Cl.O=C(Cc1ccccc1)O/N=C(\Cn1cncn1)c1ccc2ccccc2c1`, the Activity result in [1], in [2], in data set [3], in data set [4], in data set [5] and in data set [6] was “Non-Toxic” throughout.
